Screening data as filed in PubChem BioAssay.
Most compounds without a hit are left out; they make up all but 3.7% or so of the library.
KCNQ1 pot – potentiators or activators of human KCNQ1 potassium channel; 310,000 compounds, 0.35% hits; B-score at 10 µM; P51787; CHO-K1 KCNQ1, thallium flux FluxOR fluorescence; active compounds read high; AID 2648;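 active = fluorescence ratio B-score, a plate-corrected score, at least three library SD, with initial intensity B-score within 5 SD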
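assay system = CHO-K1 cells stably expressing KCNQ1 | medium = assay buffer, equal DMSO in all wells | timing = 37 °C overnight plating, 90-min dark dye load, 20-min compound pretreatment | measured by = kinetic FluxOR thallium fluorescence, 10-s 1-Hz baseline, 110-s post-stimulus read | measure = fluorescence change relative to baseline, converted to B score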
KCNK9 inh – inhibitors of human KCNK9 two-pore domain potassium channel; Q9NPC2; B-score at 10 µM; HEK293 KCNK9, FluxOR thallium flux fluorescence; active compounds read low; AID 488922; 310,000 compounds, 1.2% hits;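 active = ratio B-score over 3 SD below the library mean, with starting fluorescence within 5 SD of its mean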;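 note: negative B-score means less thallium flux so channel inhibition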
KCNK3 inh – human KCNK3 channel inhibition, primary screen | CHO-KCNK3 thallium flux, FluxOR fluorescence; active compounds read low | B-score at 10 µM | 340,000 compounds, 0.84% hits | AID 602410;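 active = B-score under library mean minus 4 SD, starting fluorescence ratio at most library mean plus 5 SD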;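 note: more negative B-score means stronger inhibition of thallium flux through KCNK3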
hERG rescue – shields human hERG channel from block by proarrhythmic agents; Q12809; activation (rescue from dofetilide block), less the hit threshold, % at 10 µM; CHO-hERG, FluxOR thallium flux, dofetilide IC70 present; 310,000 compounds, 0.51% hits; AID 1511;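 active = activation above the mean of controls blocked by dofetilide plus 5 SD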;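 note: thallium influx through hERG after potassium depolarization seen as dye fluorescence rise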
KCNQ1 inh – inhibitors of human KCNQ1 potassium channel | P51787 | CHO-K1 KCNQ1, FluxOR thallium flux fluorescence; active compounds read high | B-score at 10 µM | 310,000 compounds, 1.3% hits;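 active = compounds whose thallium flux B-score, printed positive for inhibition, exceeds three library SD while starting fluorescence stays within three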;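 note: channel opened by potassium depolarization with thallium stimulus after 20 min compound exposure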
Kir21 inh – blocks the mouse Kir2.1 inward-rectifier potassium channel. P35561. HEK293-Kir2.1, FluxOR thallium flux fluorescence; active compounds read low. B-score at 10 µM. 310,000 compounds, 0.85% hits;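 active = fluorescence ratio B-score at or below minus 3 SD of library scores, with starting-brightness B-score within 2 SD, cut at about -4.2 in these data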;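 note: channel flux triggered by added potassium and thallium sulfate stimulus; B-score of peak minus minimum fluorescence over baseline after thallium stimulus; more negative B-score means stronger Kir2.1 block with less thallium influx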
Target sequence (P35561 whole entry, looked up): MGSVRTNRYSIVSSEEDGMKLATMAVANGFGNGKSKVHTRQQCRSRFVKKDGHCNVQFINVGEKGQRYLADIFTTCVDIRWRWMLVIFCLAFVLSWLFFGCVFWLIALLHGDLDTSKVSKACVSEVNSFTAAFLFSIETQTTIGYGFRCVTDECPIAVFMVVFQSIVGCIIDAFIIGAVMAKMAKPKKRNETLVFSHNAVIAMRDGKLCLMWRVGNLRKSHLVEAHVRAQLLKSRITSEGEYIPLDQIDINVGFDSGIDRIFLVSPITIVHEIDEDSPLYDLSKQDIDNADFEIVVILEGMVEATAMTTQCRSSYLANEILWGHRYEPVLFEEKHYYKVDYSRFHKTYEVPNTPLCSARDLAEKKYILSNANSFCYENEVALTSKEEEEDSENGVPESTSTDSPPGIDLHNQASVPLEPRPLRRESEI
KCNK9 block conf – human KCNK9 inhibitor confirmation; shares compounds with KCNK9 inh; HEK293 KCNK9 cells, FluxOR thallium flux fluorescence; inhibition, % at 10 µM; 4,900 compounds, 43% hits;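 active = thallium signal inhibited by more than 5 SD of the compound-free buffer control wells, on both duplicate plates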;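 note: 0% = assay buffer control wells without compound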
Kir2-1 spec – tests whether KCNK9 modulators also affect mouse Kir2.1; shares compounds with KCNK9 inh; Kir2.1 cells, FluxOR thallium flux fluorescence; inhibition, % at 10 µM; 4,900 compounds, 4% hits; AID 492993;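 active = thallium signal drop more than 5 SD beyond the mean of the no-compound control wells, seen in both duplicate plates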;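 note: signal is fluorescence rise after thallium addition divided by baseline fluorescence; plate controls were assay buffer only for no effect and full block by chlorpromazine control for full effect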
HEK293 Tl ctr – non-induced cell nonspecific activity of KCNK9 modulators | non-induced KCNK9-HEK293, FluxOR thallium flux | shares compounds with KCNK9 inh | inhibition, % at 10 µM | 4,900 compounds, 40% hits;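 active = thallium signal drop beyond 5 SD of the untreated control mean, on both duplicate plates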;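 note: plate controls were buffer only IC0 wells for no effect and SID17386958 at its maximal inhibitory level for full effect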
* hit, by the source's call; i = inactive; x = no result shown.

SMILES	KCNQ1 pot	KCNK9 inh	KCNK3 inh	hERG rescue	KCNQ1 inh	Kir21 inh	KCNK9 block conf	Kir2-1 spec	HEK293 Tl ctr
O=C(c1ccc(F)cc1)N1CCCC(c2ccccc2)C1 (stereo not drawn)	i	-8.8*	i	-11	i	-0.01	36%*	i	i
CSc1nccn1C(=O)c1ccccc1[N+](=O)[O-]	i	i	i	-7	i	2.5	x	x	x
O=C(O)C1C2C=CC(O2)C1C(=O)Nc1cccc(C(F)(F)F)c1 (stereo not drawn)	i	i	i	-6	i	1.6	x	x	x
COc1ccc(C(=O)N/C(=C\c2cn(C)c3ccccc23)C(=O)N2CCOCC2)cc1OC	i	i	i	-7	i	-0.43	x	x	x
COc1cccc(OCCNc2cc(Cl)ccc2[N+](=O)[O-])c1	i	-12*	i	-20	i	-0.64	54%*	i	34%*
Cc1ccc(NC(=S)NNC(=O)c2ccc(N3CCOCC3)c([N+](=O)[O-])c2)cc1Cl	i	i	i	-7	6*	0.98	i	i	i
CC(CNS(=O)(=O)c1ccc2c(c1)CC(=O)N2C)c1ccccc1 (stereo not drawn)	i	i	i	-4	i	-0.29	x	x	x
COc1ccc(S(=O)(=O)Nc2ccccc2C(=O)NCc2cccnc2)cc1	i	i	i	-4	i	-0.01	x	x	x
CCCCN1C(=N)N([C@@H](C)CN2CCC[C@H]2CN2C(N)=NC[C@H]2CC(C)C)C[C@H]1[C@H](C)CC	x	x	i	x	x	x	x	x	x
COc1ccc(Cl)cc1NC(=O)C(C)N(C)Cc1cccc(Cl)c1Cl (stereo not drawn)	i	-13*	i	-8	i	-0.87	76%*	i	52%*
CC1CCCCN1C(=O)CSc1nnc(-c2cccnc2)o1 (stereo not drawn)	i	i	i	-7	i	0.02	x	x	x
CCC(=O)/C=C1/Sc2ccccc2N1CC	i	i	i	-4	i	0.82	x	x	x
O=C(c1cc(-c2cccc(Cl)c2)nc2ccccc12)N1CCCC1	i	i	i	-18	i	0.79	x	x	x
CN1CSC2=C(C#N)C(c3cccc(OCc4ccccc4)c3)CC(=O)N2C1 (stereo not drawn)	i	i	i	-7	i	0.26	i	i	i
Cc1ccc2[nH]nc(C(=O)N3CCCC(C(=O)c4ccc(Cl)cc4)C3)c2c1 (stereo not drawn)	i	i	i	-3	i	0.24	i	i	i
CCCC(C)C(=O)Nc1nc(C)c(-c2csc(Nc3cc(OC)ccc3OC)n2)s1 (stereo not drawn)	i	-18*	i	-22	i	-1.3	46%*	i	i
COC(=O)c1sccc1NC(=S)N1CCC(C(N)=O)CC1	i	i	i	-3	i	-0.86	x	x	x
CC1CC(C)CN(c2ccc(C(=O)NCc3ccc4c(c3)OCO4)cc2[N+](=O)[O-])C1 (stereo not drawn)	i	-8.5*	i	-4	i	0.65	43%*	i	i
O=C(CSc1nc2ccccc2c2c1CCCC2)N1CCOCC1	i	i	i	-13	i	-0.99	i	i	i
CN1CCN(C2CCCCC2NS(=O)(=O)c2ccccc2)CC1 (stereo not drawn)	i	i	i	-8	i	-1.5	x	x	x
CNC(=O)NC(=O)C(OC(=O)Cc1cccc(C(F)(F)F)c1)c1ccccc1 (stereo not drawn)	i	i	i	-3	i	-0.31	x	x	x
O=C(c1ccc2c(c1)OCO2)C1CCCN(Cc2ccc3cccc(F)c3n2)C1 (stereo not drawn)	i	i	i	-17	i	-1.9	i	i	i
C=CCn1c(SCC(=O)Nc2sccc2C(N)=O)nc2ccc(Cl)cc2c1=O	i	i	i	-4	i	0	x	x	x
Cc1ccc(NC(=O)C(Nc2ccccc2)c2ccccc2)cc1 (stereo not drawn)	i	i	i	-9	i	-0.1	x	x	x
COc1cccc(/C=C(/C(=O)OCC(=O)NC2CCCC(C)C2C)c2ccccc2)c1 (stereo not drawn)	i	-9.3*	i	-30	10*	-0.16	43%*	i	44%*
SMILES	KCNQ1 pot	KCNK9 inh	KCNK3 inh	hERG rescue	KCNQ1 inh	Kir21 inh	KCNK9 block conf	Kir2-1 spec	HEK293 Tl ctr
CCc1cccc(NC(=S)N(CCOC)C(C)c2ccco2)c1 (stereo not drawn)	i	i	i	-7	i	-0.43	x	x	x
C=CCN1c2ccccc2[C@]23C[C@@H](C(=O)OC)N(C(=O)NCCC)C2=NC(C(=O)OC)=C(C(=O)OC)[C@H]13	i	-9.3*	i	-3	i	0.85	32%*	i	30%*
CCn1cc(Br)c(C(=O)Nc2cccc(Cl)c2)n1	i	-12*	i	-6	i	-1.6	63%*	i	33%*
COC(=O)c1cc(NC(=O)CN(c2ccccc2OC)S(=O)(=O)c2ccccc2)ccc1Cl	i	-15*	i	-7	i	-1.7	64%*	i	i
O=C(COC(=O)c1ccccc1NC(=O)c1ccccc1)c1cccc([N+](=O)[O-])c1	i	-14*	i	-11	i	-0.06	69%*	i	32%*
O=C(COC(=O)CCNS(=O)(=O)c1cccc(C(F)(F)F)c1)NC(=O)NC1CCCCC1	i	-15*	i	-13	i	-0.39	61%*	i	31%*
COc1cc(OC)c2c(-c3cccc(-c4ccoc4)c3)cc(=O)oc2c1	x	x	i	x	x	x	x	x	x
CCN(CC)CCOc1ccc(/C(=C(/Cl)c2ccccc2)c2ccccc2)cc1	i	i	i	-32	8*	0.61	i	i	i
COc1ccc(NC(=O)Nc2cccc3ccccc23)cc1S(N)(=O)=O	i	i	i	-8	i	-0.4	x	x	x
CCCCC[C@@H](/C=C/C1C(=O)C=C[C@H]1C/C=C\CCCC(=O)OC)OC(C)=O (stereo partly drawn)	x	x	i	x	x	x	x	x	x
CC(C)(C)n1nnnc1C(c1cccnc1)N1CCN(C2CCCCC2)CC1 (stereo not drawn)	i	i	i	-2	i	-2.7	x	x	x
CCc1ccccc1N(C)S(=O)(=O)c1ccc2[nH]cc(C(=O)N3CCc4ccccc43)c(=O)c2c1	i	-9.3*	i	-12	i	0.28	i	i	26%*
COc1cccc(Nc2nc(-c3cccc(N4C(=O)c5ccccc5C4=O)c3)cs2)c1	i	i	i	-7	i	-1.3	i	i	i
